Experimental data: ChEMBL document CHEMBL1287763, “Antiangiogenic properties of substituted (Z)-(±)-2-(N-benzylindol-3-ylmethylene)quinuclidin-3-ol/one analogs and their derivatives” (Bioorg Med Chem Lett, 2010)
Activity calls are given as the source filed them. The calls are words filed in the database; no cut-off is given here.

Tests used:
HUVEC [1] = assay: Inhibition of ECTO-NOX in HUVEC assessed as reduction of WST-1 at 10 uM […]; type: cell-based; conditions: Homo sapiens
In short: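 HUVECs were grown for 24 h after seeding, then treated for 20 h in duplicate with analog (0.5, 1, 5, 10 µM) or DMSO solvent. WST-1 reduction was then measured following the kit protocol, read as optical density at 450 nm.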

HUVEC [2] = assay: Antiangiogenic activity against HUVEC assessed as inhibition of cell migration at 25 uM after 20 hrs by scratch assay; type: functional, cell-based; conditions: Homo sapiens
In short: (§1)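 Confluent HUVEC monolayers were scratched with a pipette tip and washed twice with PBS. Compound was added in HUVEC medium, and cells were incubated at 37°C for 20 h. Images were taken at 0 h (right after compound addition) and at 20 h. Migration was compared with cells not given compound.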

HUVEC [3] = assay: Antiangiogenic activity against HUVEC assessed as inhibition of cell migration at 10 uM after 20 hrs by scratch assay; type: functional, cell-based; conditions: Homo sapiens; in short: as §1
HUVEC [4] = assay: Cytotoxicity against HUVEC assessed as cell viability at 10 uM after 6 hrs by crystal violet staining; type: cell-based; conditions: human
HUVEC [5] = assay: Antiangiogenic activity against HUVEC assessed as inhibition of p70S6K1 phosphorylation at T389; type: functional, cell-based; conditions: Homo sapiens

Row | Compound | ECTO-NOX inhibition (active/not active) (HUVEC [1]) | Activity (HUVEC [2]) | Activity (HUVEC [3]) | Activity (HUVEC [4]) | inhibition (HUVEC [5])
1 | Cc1ccc(S(=O)(=O)n2cc(/C=C3/C(O)C4CCN3CC4)c3ccccc32)cc1 (centres undefined) | inactive | – | – | – | –
2 | O=[N+]([O-])c1ccc2c(c1)c(/C=C1/C(O)C3CCN1CC3)cn2Cc1ccccc1 (centres undefined) | – | Active | Active | Non-toxic | –
3 | O=C(Nc1ccccc1)OC1/C(=C/c2cn(S(=O)(=O)c3ccccc3)c3ccccc23)N2CCC1CC2 (centres undefined) | – | Active | Active | – | –
4 | OC1/C(=C/c2cn(Cc3cccc(F)c3)c3ccccc23)N2CCC1CC2 (centres undefined) | inactive | Active | Active | Non-toxic | –
5 | Cc1cccc(Cn2cc(/C=C3/C(O)C4CCN3CC4)c3cc(C)ccc32)c1 (centres undefined) | inactive | Active | Active | Non-toxic | –
6 | OC1/C(=C/c2cn(Cc3cccc(F)c3)c3ccc(Br)cc23)N2CCC1CC2 (centres undefined) | – | Active | Active | Non-toxic | –
7 | NC(=O)N/N=C1/C(=C/c2cn(S(=O)(=O)c3ccccc3)c3ccccc23)N2CCC1CC2 | inactive | Active | Active | – | –
8 | O=S(=O)(c1ccccc1)n1cc(/C=C2/C(=N/O)C3CCN2CC3)c2ccccc21 | Active | Active | Active | Non-toxic | Active
9 | OC1/C(=C/c2cn(Cc3ccccc3)c3ccc(Br)cc23)N2CCC1CC2 (centres undefined) | inactive | Active | Active | Non-toxic | –
